Data reported in ChEMBL document CHEMBL4152260, “Design, synthesis and biological evaluation of novel quinazoline-2,4-diones conjugated with different amino acids as potential chitin synthase inhibitors” (Eur J Med Chem, 2018).
pIC50: −log10 of the molar value. Values after ≈ are worked out from the molar mass of the structure shown.

Key:
Cryptococcus neoformans [1] = test: Synergistic antifungal activity against Cryptococcus neoformans ATCC 32719 measured after 48 hrs in presence of fluconazole by two-dimensional broth microdilution checkboard method; type: functional; conditions: ATCC 32719, 48 h
Summary of the method: (§1)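 Two-dimensional broth microdilution checkerboard combining test agent with fluconazole per CLSI M27-A3, 35 °C for 48 h, duplicate runs. Combination MICs read. FIC index = MIC_A(comb)/MIC_A(alone) + MIC_B(comb)/MIC_B(alone). Interaction classed synergistic ≤0.5, indifferent >0.5–4, antagonistic >4.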

Aspergillus flavus [2] = test: Antifungal activity against Aspergillus flavus ATCC 16870 measured after 48 hrs by two-dimensional broth microdilution checkboard method; type: functional; conditions: ATCC 16870, 48 h
Summary of the method: (§2)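 MICs of each agent alone re-determined in the checkerboard run. Two-dimensional broth microdilution per CLSI M27-A3, 35 °C for 48 h, each test performed twice (duplicate).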

Candida albicans [3] = test: Antifungal activity against Candida albicans ATCC 76615 measured after 24 hrs; type: functional; conditions: ATCC 76615, 24 h
Candida albicans [4] = test: Antifungal activity against Candida albicans ATCC 76615 measured after 48 hrs by two-dimensional broth microdilution checkboard method; type: functional; conditions: ATCC 76615, 48 h; summary of the method: as §2
Aspergillus fumigatus [5] = test: Synergistic antifungal activity against Aspergillus fumigatus GIMCC 3.19 assessed as fluconazole MIC mesured after 48 hrs by two-dimensional broth microdilution checkboard method; type: functional; conditions: GIMCC 3.19, 48 h; summary of the method: as §1
Cryptococcus neoformans [6] = test: Synergistic antifungal activity against Cryptococcus neoformans ATCC 32719 assessed as FIC index measured after 48 hrs in presence of fluconazole by two-dimensional broth microdilution checkboard method; type: functional; summary of the method: as §1
Aspergillus fumigatus [7] = test: Synergistic antifungal activity against Aspergillus fumigatus GIMCC 3.19 assessed as FIC index measured after 48 hrs in presence of fluconazole by two-dimensional broth microdilution checkboard method; type: functional; summary of the method: as §1
Aspergillus fumigatus [8] = test: Antifungal activity against Aspergillus fumigatus GIMCC 3.19 measured after 24 hrs; type: functional; conditions: GIMCC 3.19, 24 h
Candida albicans [9] = test: Synergistic antifungal activity against Candida albicans ATCC 76615 measured after 48 hrs in presence of fluconazole by two-dimensional broth microdilution checkboard method; type: functional; conditions: ATCC 76615, 48 h; summary of the method: as §1
Aspergillus flavus [10] = test: Synergistic antifungal activity against Aspergillus flavus ATCC 16870 assessed as fluconazole MIC mesured after 48 hrs by two-dimensional broth microdilution checkboard method; type: functional; conditions: ATCC 16870, 48 h; summary of the method: as §1
Aspergillus fumigatus [11] = test: Synergistic antifungal activity against Aspergillus fumigatus GIMCC 3.19 measured after 48 hrs in presence of fluconazole by two-dimensional broth microdilution checkboard method; type: functional; conditions: GIMCC 3.19, 48 h; summary of the method: as §1
Candida albicans [12] = test: Synergistic antifungal activity against Candida albicans ATCC 76615 assessed as fluconazole MIC mesured after 48 hrs by two-dimensional broth microdilution checkboard method; type: functional; conditions: ATCC 76615, 48 h; summary of the method: as §1
Candida albicans [13] = test: Synergistic antifungal activity against Candida albicans ATCC 76615 assessed as FIC index measured after 48 hrs in presence of fluconazole by two-dimensional broth microdilution checkboard method; type: functional; summary of the method: as §1
Aspergillus fumigatus [14] = test: Antifungal activity against Aspergillus fumigatus GIMCC 3.19 measured after 48 hrs by two-dimensional broth microdilution checkboard method; type: functional; conditions: GIMCC 3.19, 48 h; summary of the method: as §2
Aspergillus flavus [15] = test: Synergistic antifungal activity against Aspergillus flavus ATCC 16870 assessed as FIC index measured after 48 hrs in presence of fluconazole by two-dimensional broth microdilution checkboard method; type: functional; summary of the method: as §1
Cryptococcus neoformans [16] = test: Antifungal activity against Cryptococcus neoformans ATCC 32719 measured after 48 hrs by two-dimensional broth microdilution checkboard method; type: functional; conditions: ATCC 32719, 48 h; summary of the method: as §2
Cryptococcus neoformans [17] = test: Antifungal activity against Cryptococcus neoformans ATCC 32719 measured after 24 hrs; type: functional; conditions: ATCC 32719, 24 h
[18] = Inhibition of yeast chitin synthase using UDP-GlcNAc as substrate measured after 1 hr; parameters: species or system Saccharomyces cerevisiae
Summary of the method: (§3)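 Membrane CHS from S. cerevisiae CGMCC2.145 (YPAD, 30 °C, 48 h; sonication; 55000 g pellet in Tris/33% glycerol). Wells coated with WGA and blocked with BSA. Reaction in pH 6.8 Tris-maleate with 40 mM GlcNAc, 2 mM UDP-GlcNAc, 37 °C, 1 h. Product detected with WGA-HRP and TMB/H2O2, A450. Test solutions 300–18.75 μg/mL. Inhibition = (B0−Bn)/(B0−OD0); IC50 from log c plot.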

Saccharomyces cerevisiae = test: Inhibition of yeast chitin synthase at 300 ug/ml using UDP-GlcNAc as substrate measured after 1 hr relative to control; summary of the method: as §3
Aspergillus flavus [19] = test: Antifungal activity against Aspergillus flavus ATCC 16870 measured after 24 hrs; type: functional; conditions: ATCC 16870, 24 h
Cryptococcus neoformans [20] = test: Synergistic antifungal activity against Cryptococcus neoformans ATCC 32719 assessed as fluconazole MIC mesured after 48 hrs by two-dimensional broth microdilution checkboard method; type: functional; conditions: ATCC 32719, 48 h; summary of the method: as §1
Aspergillus flavus [21] = test: Synergistic antifungal activity against Aspergillus flavus ATCC 16870 measured after 48 hrs in presence of fluconazole by two-dimensional broth microdilution checkboard method; type: functional; conditions: ATCC 16870, 48 h; summary of the method: as §1

Compound	MIC (Candida albicans [3]) [µM]	MIC (Aspergillus fumigatus [8]) [µM]	MIC (Cryptococcus neoformans [17]) [µM]	inhibition (Saccharomyces cerevisiae) [%]	MIC (Aspergillus flavus [19]) [µM]	further results
Cn1c(=O)n(CC(=O)N2CCC[C@H]2C(=O)O)c(=O)c2ccccc21	> 1540	770 (≈ 255 µg/mL)	770 (≈ 255 µg/mL)	75.5	1540 (≈ 510 µg/mL)	MIC (Cryptococcus neoformans [1]): 386 µM; MIC (Aspergillus flavus [2]): 773 µM (≈ 256 µg/mL); MIC (Candida albicans [4]): 773 µM (≈ 256 µg/mL); MIC (Aspergillus fumigatus [5]): 13 µM; fractional inhibitory concentration index (FICI) (Cryptococcus neoformans [6]): 1.5; fractional inhibitory concentration index (FICI) (Aspergillus fumigatus [7]): 1.0625; MIC (Candida albicans [9]): 386 µM; MIC (Aspergillus flavus [10]): 7 µM; MIC (Aspergillus fumigatus [11]): 1540 µM; MIC (Candida albicans [12]): 13 µM; fractional inhibitory concentration index (FICI) (Candida albicans [13]): 0.625; MIC (Aspergillus fumigatus [14]): 1540 µM (≈ 512 µg/mL); fractional inhibitory concentration index (FICI) (Aspergillus flavus [15]): 0.3125; MIC (Cryptococcus neoformans [16]): 773 µM (≈ 256 µg/mL); pIC50 [18]: 3.74; MIC (Cryptococcus neoformans [20]): 104 µM; MIC (Aspergillus flavus [21]): 193 µM
Cn1c(=O)n(CC(=O)NC(Cc2ccc(OC(=O)Cn3c(=O)c4ccccc4n(C)c3=O)cc2)C(=O)O)c(=O)c2ccccc21 (centres undefined)	830 (≈ 509 µg/mL)	410 (≈ 252 µg/mL)	410 (≈ 252 µg/mL)	65.3	410 (≈ 252 µg/mL)	MIC (Cryptococcus neoformans [1]): 26 µM; MIC (Aspergillus flavus [2]): 417 µM (≈ 256 µg/mL); MIC (Candida albicans [4]): 417 µM (≈ 256 µg/mL); MIC (Aspergillus fumigatus [5]): 52 µM; fractional inhibitory concentration index (FICI) (Cryptococcus neoformans [6]): 0.5625; fractional inhibitory concentration index (FICI) (Aspergillus fumigatus [7]): 0.3125; MIC (Candida albicans [9]): 417 µM; MIC (Aspergillus flavus [10]): 26 µM; MIC (Aspergillus fumigatus [11]): 209 µM; MIC (Candida albicans [12]): 13 µM; fractional inhibitory concentration index (FICI) (Candida albicans [13]): 1.125; MIC (Aspergillus fumigatus [14]): 834 µM (≈ 512 µg/mL); fractional inhibitory concentration index (FICI) (Aspergillus flavus [15]): 0.625; MIC (Cryptococcus neoformans [16]): 417 µM (≈ 256 µg/mL); pIC50 [18]: 3.78; MIC (Cryptococcus neoformans [20]): 52 µM; MIC (Aspergillus flavus [21]): 209 µM
CC(C)C[C@H](NC(=O)Cn1c(=O)c2ccccc2n(C)c1=O)C(=O)O	> 1470	730 (≈ 254 µg/mL)	> 1470	52.8	> 1470	
OC(Cn1cncn1)(Cn1cncn1)c1ccc(F)cc1F [FLUCONAZOLE]	200 (≈ 61.3 µg/mL)	50 (≈ 15.3 µg/mL)	100 (≈ 30.6 µg/mL)		100 (≈ 30.6 µg/mL)	MIC (Aspergillus flavus [2]): 104 µM (≈ 31.9 µg/mL); MIC (Candida albicans [4]): 104 µM (≈ 31.9 µg/mL); MIC (Aspergillus fumigatus [14]): 209 µM (≈ 64 µg/mL); MIC (Cryptococcus neoformans [16]): 104 µM (≈ 31.9 µg/mL)
CSCC[C@H](NC(=O)Cn1c(=O)c2ccccc2n(C)c1=O)C(=O)O	> 1400	1400 (≈ 512 µg/mL)	700 (≈ 256 µg/mL)	43.1	> 1400	
Cn1c(=O)n(CC(=O)N[C@@H](Cc2ccccc2)C(=O)O)c(=O)c2ccccc21	> 1340	> 1340	> 1340	50.5	> 1340	
Cn1c(=O)n(CC(=O)NCCCC(=O)O)c(=O)c2ccccc21	1600 (≈ 511 µg/mL)	800 (≈ 255 µg/mL)	800 (≈ 255 µg/mL)	68.2	1600 (≈ 511 µg/mL)	pIC50 [18]: 3.52
Cn1c(=O)n(CC(=O)N[C@@H](CO)C(=O)O)c(=O)c2ccccc21	> 1590	790 (≈ 254 µg/mL)	> 1590	56.2	1590 (≈ 511 µg/mL)	
CC(C)[C@H](NC(=O)Cn1c(=O)c2ccccc2n(C)c1=O)C(=O)O	> 1530	760 (≈ 253 µg/mL)	760 (≈ 253 µg/mL)	18.5	> 1530	
Cn1c(=O)n(CC(=O)N[C@@H](Cc2cnc[nH]2)C(=O)O)c(=O)c2ccccc21	> 1370	1370 (≈ 509 µg/mL)	680 (≈ 253 µg/mL)	61.5	> 1370	pIC50 [18]: 3.52
Cn1c(=O)n(CC(=O)N[C@@H](Cc2c[nH]c3ccccc23)C(=O)O)c(=O)c2ccccc21	> 1210	> 1210	600 (≈ 252 µg/mL)	43.8	600 (≈ 252 µg/mL)	
Cn1c(=O)n(CC(=O)NCCC(=O)O)c(=O)c2ccccc21	1670 (≈ 510 µg/mL)	830 (≈ 253 µg/mL)	830 (≈ 253 µg/mL)	47.5	1670 (≈ 510 µg/mL)	
Cn1c(=O)n(CC(=O)NCC(=O)O)c(=O)c2ccccc21	> 1750	> 1750	870 (≈ 253 µg/mL)	22.6	870 (≈ 253 µg/mL)	
C[C@@H](NC(=O)Cn1c(=O)c2ccccc2n(C)c1=O)C(=O)O	1670 (≈ 510 µg/mL)	830 (≈ 253 µg/mL)	830 (≈ 253 µg/mL)	47.8	830 (≈ 253 µg/mL)	
CCC(NC(=O)Cn1c(=O)c2ccccc2n(C)c1=O)C(=O)O (centres undefined)	> 1600	800 (≈ 255 µg/mL)	800 (≈ 255 µg/mL)	13.2	1600 (≈ 511 µg/mL)	
